We go through 2 compounds from publication PMC5774489 (OncoTargets and therapy, 2018).

Where two headings read alike, the source gives them in different places.

Holding throughout (assay type): cell-based
In assay [1] the test system is HepG2 human hepatocarcinoma. The assay can be described thus: MTT antiproliferative activity, HepG2. The settings on record: read-out: IC50, HepG2. In a few lines: (§1)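 Cells were pre-incubated for 24 h at 37°C in 5% CO2. Medium was replaced with test compound at 10−4, 10−5, 10−6, 10−7 and 10−8 M for 72 h at 37°C. After a PBS wash, MTT was added for at least 4 h at 37°C and OD was read at 570 nm. IC50 (50% cell killing) came from percent viability versus log concentration; mean ± SEM, n=3.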

Assay [2] concerns A549 human adenocarcinomic alveolar basal epithelial cells. The assay can be described thus: MTT antiproliferative activity, A549. The settings on record: read-out: IC50, A549. The method, boiled down: as §1
The subject of assay [3] is Helf human embryonic lung fibroblast. The assay can be described thus: MTT antiproliferative activity, Helf. The following applies: 72 h, read-out: IC50, Helf. In a few lines: as §1
Assay [4] has as its system HCT-116 human colon cancer cells. The assay can be described thus: MTT antiproliferative activity, HCT-116. The settings on record: read-out: IC50, HCT-116. In a few lines: as §1
Assay [5] deals with selected malignant cell lines (B16F10, MCF-7, HCT-116, A549, HepG2). The assay can be described thus: MTT antiproliferative activity, selected malignant cell lines as a panel. The settings on record: 72 h, read-out: IC50 values, range over the selected malignant cell lines. The method, boiled down:
as §1

Assay [6] relates to B16F10 mouse melanoma cells. The assay can be described thus: MTT antiproliferative activity, B16F10. The settings on record: read-out: IC50, B16F10. The method, boiled down:
as §1

Assay [7] relates to MCF-7 human breast cancer cells. The assay can be described thus: MTT antiproliferative activity, MCF-7. The following applies: read-out: IC50, MCF-7. In a few lines: as §1
Assay [8] deals with human normal liver cells (L02). The assay can be described thus: MTT antiproliferative activity, L02. The following applies: 72 h, read-out: IC50, L02. In a few lines:
as §1

Where [9] appears, read: MTT, mean ± SEM, n=3, normal cells.

What is called IC50 is the concentration needed to halve the response being measured.

Turning to `C=C(C)[C@@H]1CC[C@]2(C(=O)O)CC[C@]3(C)[C@H](CC[C@@H]4[C@@]5(C)CC[C@H](O)C(C)(C)[C@@H]5CC[C@]43C)[C@@H]12` [BA, Betulinic acid], the concentration for half-maximal inhibition (IC50) in assay [1] (Homo sapiens, HepG2, 72 h) was 30.4 ± 5.14 µM; in assay [2] (Homo sapiens, A549, 72 h), 38.3 ± 5.9 µM; in assay [3] (Homo sapiens, HELF) it was 62 ± 8.61 µM; in assay [4] (Homo sapiens, HCT-116, 72 h), 27.3 ± 3.28 µM; in assay [5], 17.5 to 38.3 µM; in assay [6] (Mus musculus, B16-F10, 72 h), 27 ± 2.5 µM. Also, the half-maximal inhibitory concentration (IC50) in assay [7] (Homo sapiens, MCF7, 72 h) was found to be 17.5 ± 1.72 µM; in assay [8] (Homo sapiens), 96.3 ± 7.99 µM.
Regarding `N.N.[Cl][Pt][Cl]` [Cisplatin], the IC50 in assay [1] (MTT, 72 h, mean ± SEM, n=3) came to 4.77 ± 0.62 µM; in assay [2] (MTT, 72 h, mean ± SEM, n=3) it was 12.7 ± 1.85 µM; in assay [3] (setting [9]) it was 21.8 ± 3.03 µM; in assay [4] (MTT, 72 h, mean ± SEM, n=3), 9.45 ± 1.04 µM; in assay [6] (MTT, 72 h, concentration that caused 50% cell killing, mean ± SEM, n=3), 11.7 ± 0.95 µM; in assay [7] (MTT, 72 h, mean ± SEM, n=3) it was 7.83 ± 0.52 µM. Also, the 50% inhibitory concentration (IC50) in assay [8] (setting [9]) is 9.17 ± 0.83 µM.
